Experimental data as given in PMC5613202 (CPT: Pharmacometrics & Systems Pharmacology, 2017).
Where a SMILES comes first, the peptide text is derived from it. Bridges are numbered along the chain shown (N, C = ends). [ ]: non-standard residue; d: D form. 2Nal = N[C@@H](Cc1ccc2ccccc2c1)C(=O)O; Lys(iPr) = CC(C)NCCCC[C@H](N)C(=O)O

Key:
[1] = format: in vivo, human
How it was run: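 The analysis used 767 plasma samples from 147 patients given once-daily s.c. doses. Concentrations were measured by validated LC-MS/MS (LLOQ 0.2, ULOQ 100 ng/mL). The data were fitted with a two-compartment nonlinear mixed-effects model with first-order absorption and dose-dependent clearance. Exponential interindividual variability was used, with allometric body-weight scaling to an 80.1-kg subject. The model was built on rich dose-escalation data, then refined with sparse data. Absorption rate was later fixed at 10 h-1.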

Antidrug antibody = test: Antidrug antibody; set-up: species or system human; conditions: all patients included in the analysis datasets
How it was run: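 Serum was sampled repeatedly before and after starting once-daily s.c. dosing. Qualitative direct ELISA: the test compound was immobilised on the plate to capture antibodies, which were detected with HRP-conjugated goat anti-human IgG, IgM and IgA and a tetramethylbenzidine substrate. Pooled normal human serum served as negative control. Serum from hyperimmunised cynomolgus monkeys, at various dilutions, served as positive control.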

CXCR4 = conditions: cited from earlier work
blood CD34+ cell counts = format: in vivo, human; conditions: patients
How it was run: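 Pooled data from three open-label trials of once-daily s.c. peptide antagonist. In the dose-escalation trial, patients received 1–30 mg/day, or 2.5 or 20 mg/day, for 28-day cycles with rich sampling. The other two trials gave 20 mg/day with standard-of-care chemotherapy or sunitinib and used sparse sampling. CD34+ counts were measured by flow cytometry. The model was a precursor model with reversible precursor–central transfer and concentration-driven stimulation of mobilisation (Smax, SC50).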

[2] = tested on: CXCL12/CXCR4-mediated chemotaxis; conditions: in vitro; cited from earlier work
MDA‐MB‐231 breast cancer = MDA‐MB‐231 breast cancer metastatic xenograft model; cited from earlier work
cytochromes = conditions: preclinical evaluations, no reference given; cited from earlier work
[3] = rats, excretion studies, no reference given; cited from earlier work
[4] = tested on: leukocytes and hematopoietic progenitors; conditions: rodent and primate models; cited from earlier work
[5] = population PK typical value, s.c.

CC(C)NCCCC[C@H](NC(=O)[C@H]1CCC(=O)N[C@@H](Cc2ccccc2)C(=O)N[C@@H](Cc2ccc(O)cc2)C(=O)N[C@@H](CCCCNC(C)C)C(=O)N[C@H](CCCNC(=N)N)C(=O)N[C@@H](Cc2ccc3ccccc3c2)C(=O)NCC(=O)N1)C(N)=O [LY2510924] (FY[Lys(iPr)][dR][2Nal]G[dE][Lys(iPr)]-NH2; lactam N-7)
TVKA, estimates of typical first‐order absorption rate when estimated ([1]; high and poorly estimated, before fixing, s.c.): > 40 h⁻¹ | TVV2/F, typical apparent central volume of distribution ([1]; population PK typical value, 80.1-kg subject, s.c.): 35.0 L | TVCLmin/F, typical minimum apparent elimination clearance ([1]; population PK typical value, 80.1-kg subject, s.c. once daily, 147 patients): 4.75 L/h | TVQ/F, typical apparent distribution clearance [1, 5]: 3.74 L/h | TVV3/F, typical apparent peripheral volume of distribution [1, 5]: 21.9 L | bV, typical allometric exponent specific to central volume ([1]; population PK, body weight scaling relative to 80.1 kg): 0.948 | patients who developed ADA (Antidrug antibody): None | CXCR4 agonist properties (CXCR4): does not exhibit any CXCR4 agonist properties | SC50, LY2510924 concentration at which half of the maximum stimulatory effect is achieved (blood CD34+ cell counts; PK/PD model typical value, plasma concentration): 6.87 ng/mL | Smax, maximum stimulatory effect of LY2510924 on CD34+ cell mobilization (blood CD34+ cell counts; PK/PD model typical value, s.c. once daily): 13.1 | EC50 (blood CD34+ cell counts; read-out: SC50, LY2510924 concentration at which half of the maximum stimulatory effect is achieved, conversion of 6.87 ng/mL, plasma concentration): 5.78 nM | value observed in chemotaxis inhibition assays [2]: 0.26 nM | effect on tumor metastasis (MDA‐MB‐231 breast cancer): inhibit tumor metastasis | substrate, inhibitor or inducer of cytochromes (cytochromes): not a substrate, an inhibitor, or an inducer of cytochromes | dose recovered as parent drug in urine [3]: < 40% | mobilization of leukocytes and hematopoietic progenitors to the blood stream [4]: dose‐ and time‐dependent mobilization
